Assay results published in ChEMBL document CHEMBL4049443, “Discovery of 2-[[2-Ethyl-6-[4-[2-(3-hydroxyazetidin-1-yl)-2-oxoethyl]piperazin-1-yl]-8-methylimidazo[1,2-a]pyridin-3-yl]methylamino]-4-(4-fluorophenyl)thiazole-5-carbonitrile (GLPG1690), a First-in-Class Autotaxin Inhibitor Undergoing Clinical Evaluation for the Treatment of Idiopathic Pulmonary …” (J Med Chem, 2017).

Experiments:
[1] = target: Cytochrome P450 3A4 (Homo sapiens, UniProt P08684); test: Time-dependent inhibition of human liver microsomes CYP3A4; type: ADME
Cytochrome P450 3A4, sequence (P08684 whole entry): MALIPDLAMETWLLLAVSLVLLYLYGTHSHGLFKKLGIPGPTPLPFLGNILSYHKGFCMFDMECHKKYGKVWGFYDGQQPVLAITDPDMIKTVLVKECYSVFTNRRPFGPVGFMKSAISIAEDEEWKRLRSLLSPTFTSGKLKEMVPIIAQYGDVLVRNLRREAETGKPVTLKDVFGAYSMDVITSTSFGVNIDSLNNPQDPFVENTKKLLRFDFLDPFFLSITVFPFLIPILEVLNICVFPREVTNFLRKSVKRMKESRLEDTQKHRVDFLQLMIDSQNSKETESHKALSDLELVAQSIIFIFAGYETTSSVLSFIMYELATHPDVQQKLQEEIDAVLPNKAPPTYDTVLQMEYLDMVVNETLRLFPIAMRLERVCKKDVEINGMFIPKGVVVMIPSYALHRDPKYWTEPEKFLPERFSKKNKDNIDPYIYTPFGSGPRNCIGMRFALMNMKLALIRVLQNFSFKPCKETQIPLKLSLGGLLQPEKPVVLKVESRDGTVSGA

[2] = target: Autotaxin (Mus musculus, UniProt Q9R1E6); test: Inhibition of ATX in mouse plasma assessed as reduction in LPA 18:2 production after 2 hrs by LC-MS/MS analysis
[3] = target: Autotaxin (Rattus norvegicus, UniProt Q64610); test: Inhibition of ATX in rat plasma assessed as reduction in LPA 18:2 production after 2 hrs by LC-MS/MS analysis
[4] = Protein binding to human plasma; type: ADME, cell-free; details: read-out: PPB
[5] = Protein binding to dog plasma; type: ADME, cell-free, Canis lupus familiaris; details: read-out: PPB
[6] = Protein binding to rat plasma; type: ADME, cell-free; details: read-out: PPB
[7] = Protein binding to mouse plasma; type: ADME, cell-free; details: read-out: PPB
[8] = Plasma clearance in mouse at 1 mg/kg, iv; type: ADME, organism-based
[9] = Oral bioavailability in mouse at 5 mg/kg; type: ADME, organism-based; details: in vivo
[10] = Plasma clearance in rat at 1 mg/kg, iv; type: ADME, organism-based
[11] = Oral bioavailability in rat at 5 mg/kg; type: ADME, organism-based; details: in vivo
[12] = Plasma clearance in dog at 1 mg/kg, iv; type: ADME, organism-based, Canis lupus familiaris
Outline: (§1)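 Dog: from 1 mg/kg oral and intravenous doses. Clearance taken from the intravenous arm.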

[13] = Oral bioavailability in dog at 1 mg/kg; type: ADME, organism-based, Canis lupus familiaris; details: in vivo; outline: as §1
[14] = Cmax in C57BL/6Rj mouse at 3 mg/kg administered as single dose via oral gavage up to 24 hrs by LC-MS/MS analysis; type: ADME, organism-based; design: dose 3 mg/kg, route oral; details: in vivo
Outline: (§2)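 Female C57BL/6Rj mice, 4−5 weeks old, fasted, given one oral gavage in PEG 200/MC 0.5% (25/75 v/v) at 0.3, 1 or 3 mg/mL. Intracardiac blood under isoflurane at 1, 3, 6 and 24 h into Li-heparin; n = 3 per time point. Methanol precipitation, LC−MS/MS against an eight-level calibration curve (LLOQ 4 ng/mL).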

[15] = system: Mus musculus; test: Dose normalized Cmax in C57BL/6Rj mouse at 3 mg/kg administered as single dose via oral gavage up to 24 hrs by LC-MS/MS analysis; type: ADME, organism-based; details: in vivo; outline: as §2
[16] = AUC (0 to 24 hrs) in C57BL/6Rj mouse at 3 mg/kg administered as single dose via oral gavage by LC-MS/MS analysis; type: ADME, organism-based; design: time < 24 hr, dose 3 mg/kg, route oral; details: in vivo; outline: as §2
[17] = system: Mus musculus; test: Dose normalized AUC (0 to 24 hrs) in C57BL/6Rj mouse at 3 mg/kg administered as single dose via oral gavage by LC-MS/MS analysis; type: ADME, organism-based; details: in vivo; outline: as §2
[18] = Plasma concentration in C57BL/6Rj mouse at 3 mg/kg administered as single dose via oral gavage after 24 hrs by LC-MS/MS analysis; type: ADME, organism-based; outline: as §2
[19] = Apparent elimination half life in C57BL/6Rj mouse at 3 mg/kg administered as single dose via oral gavage up to 24 hrs by LC-MS/MS analysis; type: ADME, organism-based; details: in vivo, read-out: betat1/2(app) (converted); outline: as §2
[20] = system: Mus musculus; test: In vivo inhibition of ATX in C57BL/6Rj mouse assessed as reduction in LPA 18:2 level in plasma at 3 mg/kg administered as single dose via oral gavage by LC-MS/MS analysis; type: functional
Outline: (§3)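 Same single-gavage mouse study (female C57BL/6Rj, PEG 200/MC 0.5% vehicle, n = 3, bled predose and at 1, 3, 6, 24 h); vehicle control group. Plasma (10 μL) precipitated with methanol containing LPA 17:0 internal standard. LPA 18:2 read by LC−MS/MS as peak-area ratio to LPA 17:0. % reduction = 100 − (LPA at time t / mean vehicle LPA at time t × 100).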

[21] = system: Mus musculus; test: In vivo inhibition of ATX in C57BL/6Rj mouse assessed as reduction in LPA 18:2 level in plasma at 10 mg/kg administered as single dose via oral gavage by LC-MS/MS analysis; type: functional; outline: as §3
[22] = system: Mus musculus; test: In vivo inhibition of ATX in C57BL/6Rj mouse assessed as reduction in LPA 18:2 level in plasma at 30 mg/kg administered as single dose via oral gavage by LC-MS/MS analysis; type: functional; outline: as §3
[23] = system: Mus musculus; test: In vivo inhibition of ATX in C57BL/6Rj mouse assessed as time for maximum reduction in LPA 18:2 at 3 mg/kg administered as single dose via oral gavage by LC-MS/MS analysis; type: functional; outline: as §3

## CCc1nc2c(C)cc(N3CCN(CC(=O)N4CC(O)C4)CC3)cn2c1N(C)c1nc(-c2ccc(F)cc2)c(C#N)s1 [ZIRITAXESTAT]
[1]
  TDI: Not Active
[2]
  IC50: 418 nM
[3]
  IC50: 542 nM
[4]
  fraction unbound: < 0.01
[5]
  fraction unbound: < 0.01
[6]
  fraction unbound: < 0.01
[7]
  fraction unbound: < 0.01
[8]
  clearance: 3.83 mL/min/kg
[9]
  bioavailability: 29%
[10]
  clearance: 11.5 mL/min/kg
[11]
  bioavailability: 37%
[12]
  clearance: 2 mL/min/kg
[13]
  bioavailability: 63%
[14]
  Cmax: 1080 ng/mL
[15]
  Cmax/dose: 358 ng/mL/(mg/kg)
[16]
  AUC(0-t) at 24 h: 5550 ng·h/mL
[17]
  AUC/dose: 1851 ng·h/mL/mg/kg
[18]
  concentration at 24 h: 1 ng/mL
[19]
  half-life: 2.21 h
[20]
  inhibition in vivo at 3 mg/kg: 83.6%
[21]
  inhibition in vivo at 10 mg/kg: 90.9%
[22]
  inhibition in vivo at 30 mg/kg: 95.2%
[23]
  Time: 3 h
